PMC6925959 (Journal of medicinal chemistry, 2019)
Entries after “also recorded” stand apart in the source; their conditions may differ. Read-outs that look alike come from different tables or passages of the source. Values belong to the molecule of their own block, whether it stands above or below them.

Columns and labels:
tubulin = experiment: Inhibition of [3H]colchicine binding to tubulin; conditions: 1.0 µM tubulin, 5.0 µM [3H]colchicine
[1] = test system: NCI-H460 (lung) cancer cell line; experiment: SRB growth inhibition assay, NCI-H460; type: cell-based, human; conditions: read-out: GI50 (μM) SRB assay NCI-H460
[2] = test system: DU-145 (prostate) cancer cell line; experiment: SRB growth inhibition assay, DU-145; type: cell-based, human; conditions: read-out: GI50 (μM) SRB assay DU-145
[3] = test system: PC3-DAB2IP-luc human prostate tumor xenograft; experiment: In vivo vascular disruption by dynamic bioluminescence imaging; set-up: species or system rat
Summary of the method: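 Three male […] rats (about 6 weeks old, 100-120 g) carried s.c. right-thigh PC3-DAB2IP-luc tumors (5 X 10⁵ cells in 30% Matrigel), treated once tumors reached ≥1 cm diameter. Prodrug in saline was given IP as single or sequential doses, with CA4P IP as control. Under 3% isoflurane, 120 mg/kg D-luciferin was injected s.c. in the neck, fresh at each session. Tumor-ROI light emission was imaged over about 30 min at baseline, 4 h and 24 h.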

tumor vasculature = conditions: 30 mg/kg, rats; cited from earlier work
[4] = test system: purified bovine brain tubulin; experiment: Inhibition of tubulin polymerization; type: biochemical; conditions: cell-free assay
[5] = test system: SK-OV-3 (ovarian) cancer cell line; experiment: SRB growth inhibition assay, SK-OV-3; type: cell-based; conditions: Homo sapiens, SK-OV-3, 48 h, read-out: GI50 (μM) SRB assay SK-OV-3

Molecule: N-(1-hydroxy-2-methoxy-5-(3,4,5-trimethoxyphenyl)-6,7,8,9-tetrahydro-5H-benzo[7]annulen-7-yl)acetamide [Compound 49]
% Inhibition of colchicine binding ± SD (tubulin; compound at 5 μM): 0.4 ± 0.6 (5 μM) %
GI50 ([1]; NCI-H460, 48 h treatment): 334 nM
GI50 ([2]; DU-145, 48 h treatment): 1200 nM

Molecule: COc1ccc(/C=C\c2cc(OC)c(OC)c(OC)c2)cc1OP(=O)([O-])[O-].[Na+].[Na+] [CA4P, combretastatin A-4 phosphate, reference compound]
Extent and longevity of diminished BLI signal compared with 40 mg/kg 69 ([3]; 30 mg/kg IP, rat): very similar effect
Vascular shutdown (tumor vasculature): extensive vascular shutdown

Molecule: COc1cc(C2CCc3c(ccc(OC)c3OC)C(=O)C2)cc(OC)c1OC (stereo not drawn) [Compound 57, 1,2-Dimethoxy-7-(3,4,5-trimethoxyphenyl)-6,7,8,9-tetrahydro-5H-benzo[7]annulen-5-one]
Inhibition of tubulin polymerization (in words) [4]: lack of activity
% Inhibition of colchicine binding ± SD (tubulin; compound at 5 μM): 0 (5 μM) %

Molecule: COc1ccc2c(c1O)CCCC=C2c1cc(OC)c(OC)c(OC)c1 [KGP18, 3-Methoxy-9-(3,4,5-trimethoxyphenyl)-6,7-dihydro-5H-benzo[7]annulen-4-ol, reference compound]
GI50 [5]: 0.0543 nM
GI50 ([1]; Homo sapiens, NCI-H460, 48 h): 0.0418 nM
GI50 ([2]; Homo sapiens, DU-145, 48 h): 0.0249 nM

Molecule: COc1ccc2c(c1CO)CCCC=C2c1cc(OC)c(OC)c(OC)c1 [Compound 28, (3-Methoxy-9-(3,4,5-trimethoxyphenyl)-6,7-dihydro-5H-benzo[7]annulen-4-yl)methanol]
GI50 [5]: 40.3 nM

Molecule: COc1ccc2c(c1O)CC=CC=C2c1cc(OC)c(OC)c(OC)c1 [Compound 68, 3-Methoxy-9-(3,4,5-trimethoxyphenyl)-5H-benzo[7]annulen-4-ol]
GI50 [5]: 6.9 nM
GI50 ([2]; Homo sapiens, DU-145, 48 h): 97.6 nM

Molecule: COc1cc(C2=CC=CCc3c2ccc(OC)c3OP(=O)([O-])[O-])cc(OC)c1OC.[Na+].[Na+] [Compound 69, Sodium 3-methoxy-9-(3,4,5-trimethoxyphenyl)-5H-benzo[7]annulen-4-yl phosphate]
Inhibition of tubulin polymerization (in words) [4]: inactive
GI50 [5]: 15.3 nM
GI50 ([2]; Homo sapiens, DU-145, 48 h): 23.9 nM
Change in BLI light emission / vascular perturbation ([3]; 10 mg/kg IP, rat): minimal change in light emission; also recorded: no vascular perturbation
Recovery of BLI signal ([3]; 40 mg/kg IP, 24 h, rat): substantial recovery
Appearance of the rats ([3]; 40 mg/kg IP, 48 h): appeared healthy
Tolerability ([3]; 80 mg/kg IP, rat): well tolerated
Vascular disruption at the higher dose ([3]; 80 mg/kg IP, rat, compared with 40 mg/kg): did not show additional vascular disruption

Molecule: COc1cc(C2(O)C=CCCc3c2ccc(OC)c3OC)cc(OC)c1OC (stereo not drawn) [Compound 56, 1,2-Dimethoxy-5-(3,4,5-trimethoxyphenyl)-8,9-dihydro-5H-benzo[7]annulen-5-ol]
Inhibition of tubulin polymerization (in words) [4]: lack of tubulin activity
% Inhibition of colchicine binding ± SD (tubulin; compound at 5 μM): 0 (5 μM) %

% Inhibition of colchicine binding ± SD (tubulin; compound at 5 μM): 0 (5 μM) %
Molecule: COc1ccc2c(c1O)CCCC(O)C2(O)c1cc(OC)c(OC)c(OC)c1 (stereo not drawn) [Compound 15, 2-Methoxy-5-(3,4,5-trimethoxyphenyl)-6,7,8,9-tetrahydro-5H-benzo[7]annulene-1,5,6-triol]

Molecule: COc1cc(C2=CCCCc3c2ccc(OC)c3OCCO)cc(OC)c1OC [Compound 11, 2-((3-Methoxy-9-(3,4,5-trimethoxyphenyl)-6,7-dihydro-5H-benzo[7]annulen-4-yl)oxy)ethan-1-ol]
Inhibition of tubulin polymerization (in words) [4]: loss of inhibitory activity

Molecule: COc1ccc(/C=C\c2cc(OC)c(OC)c(OC)c2)cc1O [CA4, combretastatin A-4, reference compound]
% Inhibition of colchicine binding ± SD (tubulin; compound at 1 μM): 84 ± 3%

Molecule: COCCOCCOc1c(OC)ccc2c1CCCC=C2c1cc(OC)c(OC)c(OC)c1 [Compound 8, 3-Methoxy-4-(2-(2-methoxyethoxy)ethoxy)-9-(3,4,5-trimethoxyphenyl)-6,7-dihydro-5H-benzo[7]annulene]
Inhibition of tubulin polymerization (in words) [4]: loss of inhibitory activity
